# Source: PubChem BioAssay
# Most compounds without a hit are left out; they make up all but 2.5% or so of the library.
# SENP6 inh: inhibitors of human SENP6 protease | AID 2599 | hit rate 1.8% among 330,000 | Recombinant SENP6 catalytic domain, aminoluciferin luminescence | inhibition, % at 10 µM;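 active means inhibition above about 50% at the single tested dose, limit read from the data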;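 further: plate controls were DMSO wells with enzyme for no effect and DMSO wells lacking enzyme for full effect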
# SENP8 block-1: blocks the human protease SENP8. hit rate 1.2% among 330,000. inhibition, % at 10 µM. Q96LD8. AID 2540. purified SENP8, Z-RLRGG-aminoluciferin cleavage, luminescence; in the data active means inhibition above about 50%
# SENP8 block-2: SENP8 (human) protease inhibition; inhibition, % at 20 µM; Q96LD8; recombinant SENP8, Nedd8 substrate fluorescence; AID 602440; hit rate 0.64% among 360,000; in the data active means inhibition mostly above about 40%, no sharp cut-off; inactive means mostly below about 27%
# SENP7 inh: inhibitors of human SENP7 protease; Q9BQF6; recombinant SENP7, Z-RLRGG-aminoluciferin luminescence, 40 min; inhibition, % at 5 µM; hit rate 1.5% among 330,000; AID 434973;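 active means inhibition above about 50% at the single test dose, limit read from the data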;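 further: plate controls were DMSO with enzyme for no effect and no enzyme buffer wells for full effect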
# Target sequence (Q9BQF6 706-1050 limits assumed): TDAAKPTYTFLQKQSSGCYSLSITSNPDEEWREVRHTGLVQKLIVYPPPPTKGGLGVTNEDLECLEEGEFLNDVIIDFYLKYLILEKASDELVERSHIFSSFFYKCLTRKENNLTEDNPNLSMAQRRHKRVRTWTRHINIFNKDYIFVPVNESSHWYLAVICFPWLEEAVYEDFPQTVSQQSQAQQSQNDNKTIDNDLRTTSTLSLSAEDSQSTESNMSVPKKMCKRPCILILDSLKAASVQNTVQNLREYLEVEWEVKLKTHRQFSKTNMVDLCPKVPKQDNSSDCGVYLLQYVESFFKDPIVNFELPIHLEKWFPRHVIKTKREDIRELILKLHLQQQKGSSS
# SENP1 FRET inh: blocks the human SENP1 SUMO protease catalytic domain | inhibition, % at 10 µM | Q9P0U3 | recombinant SENP1 catalytic domain, CyPet-SUMO1-YPet FRET cleavage | hit rate 0.21% among 360,000;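 active means inhibition at least 30% at 10 µM, raw YFP signal under a set limit, fluorescence ratio 0.5 to 1.5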;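 further: 0% = enzyme with DMSO and 100% = no enzyme wells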
#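 Material: hSENP1 catalytic domain, recombinant; medium: Tris pH 8 with BME, BSA, NP40 and catalase; compound: single concentration of 10 µM compound, 0.5% DMSO final; technique: FRET read of cyan and yellow fluorescence; timing: 50 min enzyme reaction, room temperature, light-protected; reagent: SFCypet-SUMO1-SFYpet substrate at 25 nM; control set: no-enzyme low, enzyme-DMSO high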
# SENP8 conf: human SENP8 inhibition, confirmed | hit rate 40% among 6,200 | inhibition, % at 12.5 µM | shares compounds with SENP7 inh | Recombinant SENP8, Z-RLRGG-aminoluciferin luminescence, 60 min | AID 488912;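 active means mean inhibition across replicates above about 50%, limit read from the data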
# SENP6 conf: human SENP6 inhibition, confirmed; recombinant SENP6, Z-RLRGG-aminoluciferin luminescence; inhibition, % at 12.5 µM; hit rate 58% among 6,200; shares compounds with SENP7 inh
# SENP7 conf: confirmation of human SENP7 protease inhibitors; shares compounds with SENP7 inh; recombinant SENP7, Z-RLRGG-aminoluciferin luminescence, 40 min; inhibition, % at 12.5 µM; hit rate 69% among 6,200; AID 488917
# Casp3 SENP sel: caspase-3 inhibition (SENP selectivity assay). inhibition, % at 12.5 µM. AID 488918. shares compounds with SENP7 inh. hit rate 60% among 6,200. purified caspase-3, Z-DEVD-aminoluciferin luminescence, 60 min;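 active means mean inhibition above about 50%, limit read from the data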;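 further: plate controls were enzyme with DMSO for no effect and wells without caspase-3 for full effect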
# Target sequence (P42574 28-227 limits assumed): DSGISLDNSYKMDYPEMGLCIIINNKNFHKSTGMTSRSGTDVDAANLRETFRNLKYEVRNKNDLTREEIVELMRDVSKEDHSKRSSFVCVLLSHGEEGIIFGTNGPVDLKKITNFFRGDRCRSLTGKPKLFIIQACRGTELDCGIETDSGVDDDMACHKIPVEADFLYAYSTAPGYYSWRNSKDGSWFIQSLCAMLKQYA
# Luc interf: luminescence interference (SENP counter-screen); shares compounds with SENP7 inh; Pre-incubated SENP8/Z-RLRGG-aminoluciferin, luciferase luminescence interference; inhibition, % at 12.5 µM; hit rate 39% among 6,200;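 active means mean inhibition above about 50% when retested at one dose, limit read from the data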;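 further: plate controls were DMSO wells with completed reaction for no effect and substrate without enzyme for full effect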
# * hit, by the source's call; / = no result shown; ! = not active in a repeat.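 How the source made its calls, unless noted: active means mean inhibition above about 50% in the one-dose retest (limit read from the data); inactive means the rest.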
SMILES,SENP6 inh,SENP8 block-1,SENP8 block-2,SENP7 inh,SENP1 FRET inh,SENP8 conf,SENP6 conf,SENP7 conf,Casp3 SENP sel,Luc interf
NC1=CC(=O)C(=O)c2ccccc21,/,/,11,/,-5,/,/,/,/,/
COc1ccc(C(=O)CNc2ccc3ccccc3c2)cc1,46,6,-358,2,-39,/,/,/,/,/
CC1CC(C)CN(C(C(=O)NC2CCCCC2)c2cc3ccccc3o2)C1 (centres undefined),/,/,2,/,2,/,/,/,/,/
COCC1CCN(Cc2nc(-c3cccs3)no2)C1 (centres undefined),-9,-5,6,2,-1,/,/,/,/,/
O=C(O)C(=O)Nc1nc(-c2ccc3c(c2)OCCO3)cs1,73*,44,-23,24,3,67*,66*,89*,88*,76*
O=C(/C=C/c1ccc2c(c1)OCO2)c1ccc[nH]1,77*,59*,-422,78*,-38,73*,64*,91*,41,69*
CC(C)(C)c1ccc(OCc2nc(-c3ccccn3)no2)c(Br)c1,59*,18,18,43,-1,45,57*,74*,33,21
Cc1cc(C(=O)N/N=C/c2ccc3c(c2)OCO3)c(C)o1,74*,70*,-15,77*,2,86*,84*,97*,93*,58*
Oc1cccc(NC(=S)Nc2ccc(SC(F)F)cc2)c1,9,-4,18,4,-2,/,/,/,/,/
CCOC(=O)c1cnc2c(N=Nc3ccccc3)c(N)nn2c1N,32,11,25,70*,1,-8,-7,5,9,-4
Cc1c(C)c2ccc(OCC(=O)Nc3nccs3)cc2oc1=O,56*,51*,-389,84*,1,6,9,33,42,2
Cc1cc(NS(=O)(=O)c2ccc(NC(=O)Nc3cccc(Cl)c3)cc2)no1,84*,72*,19,69*,0,10,81*,93*,67*,59*
Cc1ccc(/C=N/c2sc3c(c2C#N)CCC3)o1,93*,90*,16,91*,-14,5,84*,94*,36,52*
Cc1ccc(NC(=S)Nc2cccc3cnccc23)cc1,92*,87*,-110,70*,-5,-3,25,4,7,9
COc1ccc(C=NNc2nc3ccccc3s2)cc1,/,/,-237,/,0,/,/,/,/,/
CC(C)OCCCNc1ncnc2c1[nH]c1ccccc12,-10,-3,-192,2,-12,/,/,/,/,/
Cc1noc(NS(=O)(=O)c2ccc(NC(=O)Nc3ccc(Cl)c(Cl)c3)cc2)c1C,86*,82*,21,16,0,89*,89*,95*,51*,85*
c1csc(-c2cnc3ccccc3n2)c1,67*,31,-282,59*,-23,12,54*,83*,58*,11
COc1ccc(NC(=O)c2cccc(S(=O)(=O)Nc3ccc(Br)cc3)c2)cn1,-1,-11,31,4,1,/,/,/,/,/
O=C(O)c1ccc(-c2cccc([N+](=O)[O-])c2)o1,-10,-9,31,-8,-2,/,/,/,/,/
CCOc1ccc(S(=O)(=O)N2CCCC(C(=O)Nc3ccccc3)C2)cc1 (centres undefined),-10,-10,7,-1,0,/,/,/,/,/
CCc1ccc(-c2nc(CCl)cs2)cc1,74*,56*,10,64*,5,19,84*,96*,69*,21
O=C(O)c1cc(-c2ccc3ccccc3c2)nc2ccc(F)cc12,73*,66*,-369,33,-2,-2,6,14,9,24
Cc1cc(=O)[nH]c(SCc2ccccc2)n1,-3,-7,8,-11,1,/,/,/,/,/
Cc1cc2ncn(S(=O)(=O)c3ccc(S(N)(=O)=O)cc3)c2cc1C,/,/,5,/,-2,/,/,/,/,/
SMILES,SENP6 inh,SENP8 block-1,SENP8 block-2,SENP7 inh,SENP1 FRET inh,SENP8 conf,SENP6 conf,SENP7 conf,Casp3 SENP sel,Luc interf
Cc1cnc(CN(C)C(=O)C2CCC(=O)N(CCc3ccc(Cl)cc3)C2)[nH]1 (centres undefined),/,/,15,/,2,/,/,/,/,/
O=C(N[C@@H]1C[C@H]2CC[C@@H]1C2)c1ccco1,10,-9,11,-3,2,/,/,/,/,/
COc1ccc(C(CNC(=O)C(CCSC)NC(=O)c2ccccc2OC)N2CCCCC2)cc1 (centres undefined),-10,1,-20,-1,-20,/,/,/,/,/
Cc1cc(N/C=C/C(=O)c2cccs2)ccc1F,85*,82*,-162,46,-48,88*,90*,101*,87*,42
Cc1ccc(C(=O)N/C(=C\c2ccc(-c3ccccc3[N+](=O)[O-])o2)C(=O)NCCCN(C)C)cc1,50*,26,-6,15,-45,13,35,13,2,0
CSc1ccc(/C=N/NC(=O)c2cc(O)cc(O)c2)cc1,58*,22,-169,43,3,59*,58*,84*,65*,65*
O=C(Nc1cccc([N+](=O)[O-])c1)c1cc2ccccc2cc1O,87*,80*,40,70*,4,14,37,44,79*,4
c1ccc(-c2noc(-c3ccc4ccccc4c3)n2)cc1,92*,90*,-25,98*,1,12,9,2,43,4
COc1cc2ccccc2cc1C(=O)Nc1ccc(C)cc1,28,1,9,-8,-4,/,/,/,/,/
CN(C)c1ccc(C(=O)c2ccccc2)cc1,21,9,-28,10,3,/,/,/,/,/
Fc1cccc(/C=N/Nc2nc3ccccc3[nH]2)c1,-12,-14,/,6,/,/,/,/,/,/
O=C(O)c1ccc(NC2=Nc3cccc4cccc2c34)cc1,/,/,-405,/,-41,/,/,/,/,/
FC(F)(F)c1ccccc1NC(=S)Nn1cnnc1,10,-9,2,-10,4,/,/,/,/,/
COc1ccc2nc(NC(=S)N(C)C)sc2c1,81*,67*,18,76*,2,80*,79*,94*,69*,79*
